# CSN deneddyl inh – CSN deneddylation inhibition | Q92905 | Purified CSN, SCF-Nedd8-OG deneddylation, fluorescence polarization | inhibition, % at 12.5 µM | actives 0.38% (n = 360,000);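 active = pattern-corrected inhibition above about 35%, with an unprinted fluorescence ratio check between 0.5 and 1.5, limit read from the data, passing the limit was not always enough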;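 also: 0% = enzyme with substrate and 100% = substrate without enzyme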
# Target sequence (Q92905 whole entry, looked up, one chain of several): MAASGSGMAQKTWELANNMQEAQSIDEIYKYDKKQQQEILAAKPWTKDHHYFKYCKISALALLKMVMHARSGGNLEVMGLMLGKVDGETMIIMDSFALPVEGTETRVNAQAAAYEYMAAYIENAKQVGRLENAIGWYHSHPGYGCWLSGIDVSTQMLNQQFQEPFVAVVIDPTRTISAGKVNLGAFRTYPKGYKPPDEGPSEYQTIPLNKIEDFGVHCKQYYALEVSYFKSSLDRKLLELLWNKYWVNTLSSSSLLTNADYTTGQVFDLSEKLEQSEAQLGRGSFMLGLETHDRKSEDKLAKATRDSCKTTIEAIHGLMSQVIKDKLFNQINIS
#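 Test system: purified human Csn5 enzyme expressed in HEK293T cells. Amount: 0.24 nM enzyme. Reagent: SCFSkp2-Nedd8OG substrate at 10 nM final. Schedule: 90 min incubation of compound, enzyme and substrate at room temperature. Detection: fluorescence polarization. Read-out: % inhibition of substrate cleavage by Csn5.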
# TPT1 inhibitor – blocks Candida albicans tRNA 2'-phosphotransferase. actives 0.81% (n = 300,000). inhibition, % at 5 µM. recombinant caTPT1, FP RNA substrate dephosphorylation. AID 1962;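 active = inhibition above the mean of all tested compounds plus 3 SD, set per screening campaign, cut at about 24% in these data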;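 also: plate controls were DMSO alone for no effect and ferristatin control at 100 nM for full effect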
# Rtt109 Vps75 – inhibitors of Candida albicans Rtt109/Vps75 histone acetyltransferase. actives 0.16% (n = 330,000). purified Rtt109/Vps75, ThioGlo CoA-SH fluorescence, 4 h. inhibition, % at 34.9 µM. AID 540336;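 active = inhibition of at least 50% in every replicate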
# HNF4A DNA FP – change in binding of human HNF4 alpha to DNA. HNF4a-FITC DNA binding, fluorescence polarization, 1 h. P41235. activity change, % at 10 µM. actives 0.3% (n = 360,000). AID 1224865; in the data active = activity change above about 30%, passing the limit was not always enough
# * = called active by the depositor; ? = inconclusive; . = not tested or not shown; ! = a repeat was not active. A selection: hits, their analogues and other compounds. The true share with any hit is near 1.2%.
SMILES,CSN deneddyl inh,TPT1 inhibitor,Rtt109 Vps75,HNF4A DNA FP
CCOC(=O)N1CCN(C(=O)CN(C)S(=O)(=O)c2ccc(Cl)cc2)CC1,1,-5,3,1
COc1ccc(Cl)cc1NC(=S)NCCO,-10,-3,-2,57*
CCCc1cc(C(=O)Cc2ccc(F)cc2)c(O)cc1O,4,-3,10,-3
CN(C)c1ccc(/C=N\NC(=O)c2cccc3cc[nH]c23)cc1,-4,1,11,3
O=C(NCc1ccc2c(c1)OCO2)c1ccc(CS(=O)Cc2cccc(Cl)c2)o1 (centres undefined),5,-1,52*,-2
O=C(NCc1cccnc1)C1CC(c2ccc(Cl)c(Cl)c2)=NO1 (centres undefined),0,2,0,1
CCN(CC)CCCNc1nc2cc(OC)c(OC)cc2c2nc(-c3cccnc3)nn12,2,2,79*,-1
CC1CCCC(C)N1C(=O)CSc1nc(N)cc(N)n1 (centres undefined),1,1,3,53*
CSc1ccc(S(=O)(=O)NC2CC2)cc1,5,1,-13,-2
COc1cccc(-n2nc3c(-n4ncc(C#N)c4N)nnc(C)c3c2C)c1,58*,1,-5,6
CC(CCC(C)C(C)(C)C)[C@@H]1CC[C@H]2C3C[C@H](OS(O)(=S)=S)[C@H]4C[C@H](OS(O)(=S)=S)[C@@H](OS(O)(=S)=S)C[C@]4(C)[C@H]3CC[C@]12C (some centres undefined) (tested in a mixture with another compound),35*,.,?,-82
CCN(CC)c1ccc2ccc(=O)oc2c1,5,9,-166,-1
CN1CCN(CC(=O)n2c3c(c4ccccc42)CCCC3)CC1,39*,2,1,6
Cc1nc(NC(=O)c2ccccc2)sc1-c1csc(NCCc2ccccc2)n1,40*,0,2,27
CCSc1ccc([C@@H]2[C@@H]3C(=O)N(CC)C(=O)[C@@H]3[C@]3(C(=O)OC)CCCN23)cc1,-4,-1,5,0
C=CC(=C)CC(NC)c1ccccc1 (centres undefined),47*,0,14,28
O=C(O)CCc1ccc(-c2cccs2)o1,14,4,53*,-5
COc1ccc(CNC(=O)c2cc(S(=O)(=O)N3CCCCC3)ccc2Cl)cc1OC,-2,.,3,3
N#CC(=C=[N-])c1nc2ccccc2nc1-[n+]1ccccc1,44*,2,3,32
CCc1ccc[n+](-c2nc3ccccc3nc2C(=C=[N-])C#N)c1,59,-14,3,92
CNC(=O)C1CCC(=O)N1Cc1c[nH]c2ccccc12 (centres undefined),0,.,.,0
CC(/C=N/NC(=O)c1ccccc1F)=C\c1ccccc1,3,2,-2,-6
CCCCC(=O)N/N=C/c1ccc(-c2ccc([N+](=O)[O-])cc2)o1,1,13,3,3
Cc1cccc(C)c1NC(=O)C(c1ccccc1F)n1c(=O)c(-c2ccco2)nc2ccccc21 (centres undefined),23,.,.,45*
N#CC(C(=O)NCCc1ccccc1)c1nc2ccccc2nc1N1CCOCC1 (centres undefined),39*,2,-5,49
SMILES,CSN deneddyl inh,TPT1 inhibitor,Rtt109 Vps75,HNF4A DNA FP
CN(C)c1ccc(C=c2c3ccccc3n3c2cc(-c2ccccc2)[n+]3C)cc1,24,.,2,74*
Cc1ccc(S(=O)(=O)c2cc3ccccc3oc2=O)cc1,2,2,2,3
NS(=O)(=O)c1ccc(NC(=O)CSc2nc3c(cnn3-c3ccccn3)c(=O)[nH]2)cc1,-1,.,1,2
COc1cccc(=O)c2c(C)n(CC(=O)c3ccccc3)c(C)c12,7,30*,3,-20
COC(=O)c1c(NC(C)=O)sc2c1CCCCC2,104*,-1,-1,2
Cc1c(Cl)cccc1NC(=S)Nc1ccc2[nH]c(=O)[nH]c2c1,-3,-1,-4,39*
CC(C)(C)OC(=O)NCCCCCNC(=O)c1[nH]cnc1C(=O)NC1CCN(C(=O)OC(C)(C)C)CC1,-1,.,7,2
CCN(CC)Cc1c(C(=O)N/N=C/c2ccncc2)nnn1-c1nonc1N,2,-4,10,50*
